# Experimental data reported in ChEMBL document CHEMBL5303300, “EUbOPEN Chemogenomics Library - Multiplex” (2023).
# Values joined by “and” are separate entries in the source; they are usually repeats but may differ in a detail not shown here. Identical values can stand only once.
# Key:
# HEK-293T = test: Multiplex assay against HEK293T; format: toxicity, cell-based; settings: human, number of replicates 2
# Summary of the method: (§1)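 Values for tubulin, mitochondrial-mass and membrane-permeability phenotypes are per cents of cells with healthy nuclei. These cells were identified by CellPathfinder machine-learning gating of live cells that had been stained at seeding with Hoechst33342, BioTracker Green Microtubule Cytoskeleton Dye, MitoTracker Red and Annexin V Alexa Fluor 680 and imaged on a CQ1 microscope at 37°C and 5% CO2 after compound addition. The gating first set Hoechst high-intensity objects apart from normal cells, then split normal cells into healthy, pyknosed or fragmented nuclei, and pyknosed cells into mitotic or apoptotic.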
# U2OS = test: Multiplex assay against U2OS; format: toxicity, cell-based; settings: human, number of replicates 2; summary of the method: as §1
# [1] = 24 h, 1 µM, compound concentration 1 uM
# [2] = 24 h, 10 µM, compound concentration 10 uM
# [3] = 48 h, 1 µM, compound concentration 1 uM
# [4] = 48 h, 10 µM, compound concentration 10 uM
# [5] = 12 h, 1 µM, compound concentration 1 uM
# [6] = 12 h, 10 µM, compound concentration 10 uM
smiles,measurement,setting,value
CN(C)C/C=C/C(=O)Nc1cccc(S(=O)(=O)N2CCC(NC(=O)c3n[nH]cc3NC(=O)c3c(Cl)cc(Cl)cc3Cl)CC2)c1,Population Mitochondria Different-Phenotype (%),HEK-293T; [1],70% and 63%
same,Population Mitotic Cells (%),HEK-293T; [1],19% and 20%
same,Population Normal (%),HEK-293T; [1],86% and 88%
same,Population Pyknosed Nuclei (%),HEK-293T; [1],7% and 10%
same,Population Tubulin-Different-Phenotype (%),HEK-293T; [1],87% and 89%
same,Total Cell Count,HEK-293T; [1],336 and 325
same,Population Apoptotic (%),HEK-293T; [2],94% and 91%
same,Population Fragmented Nuclei (%),HEK-293T; [2],2% and 4%
same,Population Healthy Nuclei (%),HEK-293T; [2],64% and 53%
same,Population Hoechst High Intensity Objects (%),HEK-293T; [2],19% and 22%
same,Population Membrane Permeable-Phenotype (%),HEK-293T; [2],3% and 4%
same,Population Mitochondria Different-Phenotype (%),HEK-293T; [2],93% and 90%
same,Population Mitotic Cells (%),HEK-293T; [2],6% and 8%
same,Population Normal (%),HEK-293T; [2],80% and 77%
same,Population Pyknosed Nuclei (%),HEK-293T; [2],32% and 42%
same,Population Tubulin-Different-Phenotype (%),HEK-293T; [2],71% and 67%
same,Total Cell Count,HEK-293T; [2],381 and 319
same,Population Apoptotic (%),HEK-293T; [3],92% and 73%
same,Population Fragmented Nuclei (%),HEK-293T; [3],3% and 2%
same,Population Healthy Nuclei (%),HEK-293T; [3],86% and 82%
same,Population Hoechst High Intensity Objects (%),HEK-293T; [3],20% and 12%
same,Population Membrane Permeable-Phenotype (%),HEK-293T; [3],1%
same,Population Mitochondria Different-Phenotype (%),HEK-293T; [3],75% and 81%
same,Population Normal (%),HEK-293T; [3],79% and 87%
same,Population Pyknosed Nuclei (%),HEK-293T; [3],10% and 15%
same,Population Tubulin-Different-Phenotype (%),HEK-293T; [3],85% and 91%
same,Total Cell Count,HEK-293T; [3],328 and 309
same,Population Apoptotic (%),HEK-293T; [4],78% and 71%
same,Population Fragmented Nuclei (%),HEK-293T; [4],6%
same,Population Healthy Nuclei (%),HEK-293T; [4],30% and 25%
same,Population Hoechst High Intensity Objects (%),HEK-293T; [4],14%
same,Population Membrane Permeable-Phenotype (%),HEK-293T; [4],3% and 7%
same,Population Mitochondria Different-Phenotype (%),HEK-293T; [4],90% and 76%
same,Population Mitotic Cells (%),HEK-293T; [4],21% and 28%
same,Population Normal (%),HEK-293T; [4],85%
same,Population Pyknosed Nuclei (%),HEK-293T; [4],62% and 68%
same,Population Tubulin-Different-Phenotype (%),HEK-293T; [4],65% and 78%
same,Total Cell Count,HEK-293T; [4],442 and 399
same,Population Apoptotic (%),U2OS; [5],78% and 85%
same,Population Fragmented Nuclei (%),U2OS; [5],15% and 10%
same,Population Healthy Nuclei (%),U2OS; [5],50% and 56%
same,Population Hoechst High Intensity Objects (%),U2OS; [5],0%
same,Population Membrane Permeable-Phenotype (%),U2OS; [5],15% and 7%
same,Population Mitotic Cells (%),U2OS; [5],21% and 14%
same,Population Normal (%),U2OS; [5],100% and 99%
same,Population Pyknosed Nuclei (%),U2OS; [5],35% and 33%
same,Population Tubulin-Different-Phenotype (%),U2OS; [5],65% and 50%
same,Population Apoptotic (%),U2OS; [6],80% and 82%
same,Population Fragmented Nuclei (%),U2OS; [6],8% and 13%
same,Population Healthy Nuclei (%),U2OS; [6],15% and 11%
same,Population Hoechst High Intensity Objects (%),U2OS; [6],0%
same,Population Membrane Permeable-Phenotype (%),U2OS; [6],80% and 83%
same,Population Mitochondria Different-Phenotype (%),U2OS; [6],45% and 66%
same,Population Mitotic Cells (%),U2OS; [6],19% and 17%
same,Population Normal (%),U2OS; [6],99% and 100%
same,Population Pyknosed Nuclei (%),U2OS; [6],76% and 75%
same,Population Tubulin-Different-Phenotype (%),U2OS; [6],100% and 83%
same,Population Apoptotic (%),U2OS; [1],65% and 93%
same,Population Fragmented Nuclei (%),U2OS; [1],25% and 9%
same,Population Healthy Nuclei (%),U2OS; [1],29% and 40%
same,Population Hoechst High Intensity Objects (%),U2OS; [1],0%
same,Population Membrane Permeable-Phenotype (%),U2OS; [1],6% and 13%
same,Population Mitochondria Different-Phenotype (%),U2OS; [1],13% and 20%
same,Population Normal (%),U2OS; [1],100%
same,Population Pyknosed Nuclei (%),U2OS; [1],45% and 50%
same,Population Tubulin-Different-Phenotype (%),U2OS; [1],86% and 59%
same,Population Apoptotic (%),U2OS; [2],97%
same,Population Fragmented Nuclei (%),U2OS; [2],11% and 9%
same,Population Healthy Nuclei (%),U2OS; [2],4% and 3%
same,Population Hoechst High Intensity Objects (%),U2OS; [2],0% and 2%
same,Population Membrane Permeable-Phenotype (%),U2OS; [2],100% and 83%
same,Population Mitochondria Different-Phenotype (%),U2OS; [2],100% and 83%
same,Population Mitotic Cells (%),U2OS; [2],2%
same,Population Normal (%),U2OS; [2],100% and 97%
same,Population Pyknosed Nuclei (%),U2OS; [2],84% and 87%
same,Population Tubulin-Different-Phenotype (%),U2OS; [2],100%
same,Population Apoptotic (%),U2OS; [3],76% and 97%
same,Population Healthy Nuclei (%),U2OS; [3],9% and 17%
same,Population Hoechst High Intensity Objects (%),U2OS; [3],4% and 5%
same,Population Normal (%),U2OS; [3],95% and 94%
same,Population Pyknosed Nuclei (%),U2OS; [3],60% and 74%
same,Population Tubulin-Different-Phenotype (%),U2OS; [3],100% and 82%
same,Population Apoptotic (%),U2OS; [4],93%
same,Population Fragmented Nuclei (%),U2OS; [4],0% and 6%
same,Population Healthy Nuclei (%),U2OS; [4],23% and 10%
same,Population Hoechst High Intensity Objects (%),U2OS; [4],0% and 1%
same,Population Membrane Permeable-Phenotype (%),U2OS; [4],90% and 94%
same,Population Mitochondria Different-Phenotype (%),U2OS; [4],90% and 72%
same,Population Mitotic Cells (%),U2OS; [4],6%
same,Population Normal (%),U2OS; [4],100% and 98%
same,Population Pyknosed Nuclei (%),U2OS; [4],76% and 83%
same,Population Tubulin-Different-Phenotype (%),U2OS; [4],100% and 88%
